Assay outcomes (PubChem)
In the library only some 2.2% were active in any assay of this set; here they are far more common.
LMPTP block – blocks human LMPTP phosphatase. recombinant LMPTP-A, OMFP fluorogenic substrate, fluorescence intensity. actives 0.22% (n = 360,000). AID 651560. inhibition, % at 20 µM;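 active = compounds that cut the enzyme signal by at least half of the control window in the single-dose screen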;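 note: plate controls were DMSO wells with enzyme plus substrate for no effect and substrate without enzyme for full effect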
Target sequence (P24666 whole entry, looked up): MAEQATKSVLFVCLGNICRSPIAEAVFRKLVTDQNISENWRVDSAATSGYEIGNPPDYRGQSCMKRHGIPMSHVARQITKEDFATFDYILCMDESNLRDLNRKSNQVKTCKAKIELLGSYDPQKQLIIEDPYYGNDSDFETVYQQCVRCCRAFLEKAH
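Assay system: LMPTP-A enzyme. Input: 0.625 nM LMPTP-A final. Probe or stimulus: 400 µM OMFP. Compound dosing: single 20 µM dose. Schedule: 50 min dark incubation at room temperature. Detection: fluorescence intensity of OMFP turnover product. Read-out: percent inhibition versus substrate-only and uninhibited controls. Benchmarks: no-enzyme low control, uninhibited high control.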
DNMT1 inh – blocks human DNA methyltransferase DNMT1; P26358; DNMT1 molecular beacon, Hinp1I cleavage, fluorescence; inhibition (reported as % activation of signal), % at 10 µM; actives 0.83% (n = 360,000); in the data active = inhibition above about 50%
Scp1 inh – inhibitors of human Scp-1 phosphatase. Q9GZU7. Recombinant Scp1, phosphopeptide, malachite green phosphate absorbance. inhibition, % at 20 µM. actives 0.88% (n = 340,000);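 active = inhibition above about 50% at 20 µM, limit read from the data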;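 note: plate controls were DMSO wells with enzyme for no effect and wells lacking enzyme for full effect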
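Material: truncated SCP-1 phosphatase (76-261aa) / Buffer or medium: 50 mM Tris acetate pH 5.5, 0.005% Tween-20, 10 mM MgCl2 / Compound dosing: one concentration, 20 µM, with 1.0% DMSO / Incubation: 45 min room-temperature reaction, 5 min colour, 30 min stabiliser / Detection: colorimetric free-phosphate detection, absorbance 630 nm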
GRK2 aptamer HTS – inhibitors of human GRK2 displacing RNA aptamer. actives 0.59% (n = 330,000). inhibition of aptamer binding, % at 10 µM. P25098. bead flow cytometry, FAM-aptamer displacement from GRK2;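 active = inhibition of aptamer binding above 40%, roughly 3 SD of noise, on plates passing a quality check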;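 note: median bead fluorescence of bound FAM aptamer so fluorescent compounds give negative values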
SUMO1-SIM PPI – SUMO1-SIM interaction modulation. P63165. actives 0.33% (n = 360,000). inhibition, % at 20 µM. SUMO1 binding to a labelled peptide, TR-FRET, 1 h. AID 602429; in the data active = inhibition above about 37%
STEP inh – inhibitors of human striatal-enriched phosphatase STEP; P54829; recombinant STEP, OMFP fluorogenic substrate, fluorescence; inhibition, % at 20 µM; actives 0.25% (n = 360,000); AID 588621;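 active = inhibition at 20 µM, scaled per plate between control wells, above about 37%, limit read from the data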;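 note: 0% = DMSO with enzyme and substrate and 100% = substrate only without enzyme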
Target sequence (P54829 whole entry, looked up): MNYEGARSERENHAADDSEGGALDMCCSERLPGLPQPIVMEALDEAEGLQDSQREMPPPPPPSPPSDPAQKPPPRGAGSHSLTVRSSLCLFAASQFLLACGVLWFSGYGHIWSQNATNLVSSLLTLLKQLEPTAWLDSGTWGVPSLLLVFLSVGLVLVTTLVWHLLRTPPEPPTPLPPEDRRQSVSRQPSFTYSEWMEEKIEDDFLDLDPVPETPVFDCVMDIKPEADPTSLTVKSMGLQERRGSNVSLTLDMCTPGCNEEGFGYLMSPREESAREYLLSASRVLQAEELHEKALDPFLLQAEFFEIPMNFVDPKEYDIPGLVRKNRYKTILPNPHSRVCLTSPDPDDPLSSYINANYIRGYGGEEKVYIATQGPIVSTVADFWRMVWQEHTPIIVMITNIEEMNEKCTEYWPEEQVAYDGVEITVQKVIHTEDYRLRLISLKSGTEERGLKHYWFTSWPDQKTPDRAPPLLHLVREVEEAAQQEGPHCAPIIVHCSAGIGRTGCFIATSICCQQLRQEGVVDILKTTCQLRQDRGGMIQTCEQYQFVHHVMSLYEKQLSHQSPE
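Assay system: isolated STEP enzyme / Timing: 20 min at room temperature, dark / Doses: 20 µM, 1% DMSO / Technique: fluorescence intensity, excitation 480 nm, emission 540 nm / Reagent: fluorogenic phosphatase substrate OMFP at 25 µM final / Measure: percent inhibition scaled to no-enzyme and uninhibited-enzyme controls, plate-pattern corrected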
GRK2 CP1 – confirmation of human GRK2 inhibitors displacing RNA aptamer; shares compounds with GRK2 aptamer HTS; bead-bound GRK2, FAM-aptamer displacement, flow cytometry; aptamer displacement, % at 10 µM; actives 4% (n = 2,000);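 active = aptamer displacement above 40%, near three times the noise of non-fluorescent compounds, on plates passing quality checks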;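 note: negative values mostly reflect intrinsic compound fluorescence rather than true enhancement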
Aptamer quench 1 – fluorescent aptamer quenching in GRK2 counter-screen dose response; shares compounds with GRK2 aptamer HTS; Fluorescent RNA aptamer beads, flow cytometry; stronger effect = higher value; fluorescence change (kMESF span), kMESF (test concentration not listed); 110 tested, under 10 active; AID 504521;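 active = compounds whose bead fluorescence drops by more than 37 kMESF across the dose range, marking them as dye quenchers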
Aptamer quench SP – quenches fluorescent RNA aptamer, GRK2 hit artifact; shares compounds with GRK2 aptamer HTS; Carboxyfluorescein RNA aptamer on beads, flow cytometry quenching; stronger effect = lower value; fluorescence response (% of DMSO), % at 10 µM; 2,000 tested, under 10 active;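 active = compounds that quench the bead-bound fluorescent RNA probe, cutting fluorescence to under half of the solvent control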;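 note: counterscreen run without GRK2 so only probe quenching by compound is measured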
* marks the source's active call; other numbers are inactive results.

Results for COc1ccccc1OCC(=O)Nc1cc(NC(=O)COc2ccccc2OC)cc(C(=O)O)c1 ?
LMPTP block: 0; DNMT1 inh: -6; Scp1 inh: -10; GRK2 aptamer HTS: 1; SUMO1-SIM PPI: 11; STEP inh: 1

How did CC(=S)/C=C1\Sc2ccccc2N1C do in these assays?
LMPTP block: 1; DNMT1 inh: -10; Scp1 inh: 3; GRK2 aptamer HTS: 0; SUMO1-SIM PPI: -15; STEP inh: 0

How did CN1CCN(c2ccc(-c3cccc(NC(=O)COc4ccc(Cl)cc4)c3)nn2)CC1 do in these assays?
LMPTP block: -6; DNMT1 inh: -6; Scp1 inh: -7; GRK2 aptamer HTS: 0; SUMO1-SIM PPI: -21; STEP inh: 6; GRK2 CP1: -13; Aptamer quench SP: 100

What do the screens show for `O=[N+]([O-])c1cc(C(F)(F)F)ccc1Sc1ccc2ccccc2n1`?
LMPTP block: 1; DNMT1 inh: -2; Scp1 inh: 2; GRK2 aptamer HTS: 39; SUMO1-SIM PPI: -11; STEP inh: 1; GRK2 CP1: -1; Aptamer quench SP: 84

How did O=C(Nc1nc(=O)c2ccccc2s1)c1ccc(Cl)cc1 do in these assays?
LMPTP block: 15; DNMT1 inh: 44; Scp1 inh: -9; GRK2 aptamer HTS: 1; SUMO1-SIM PPI: -4; STEP inh: -2

Results for Cc1ccccc1CN1C(=O)CSCC1(C)C(=O)NC(C)C (stereo unspecified) ?
LMPTP block: -2; SUMO1-SIM PPI: 3

Results for O=C(NCc1ccccc1CN1CCCC1)C1CCN(C(=O)c2ccc(F)cc2)CC1 ?
LMPTP block: 0; DNMT1 inh: -3; Scp1 inh: -4; GRK2 aptamer HTS: 69*; SUMO1-SIM PPI: -15; STEP inh: -2; GRK2 CP1: -46; Aptamer quench SP: 120

How did CCC(=O)N(C)CCc1cc2c(c(OC)c1/C=N/NC(=O)c1ccccc1O)OCO2 do in these assays?
LMPTP block: -1; DNMT1 inh: -3; Scp1 inh: -8; GRK2 aptamer HTS: 83*; SUMO1-SIM PPI: 2; STEP inh: -1

What do the screens show for `CCOCCCNC(=O)c1ccccc1Br`?
LMPTP block: -1; DNMT1 inh: 0; Scp1 inh: -7; GRK2 aptamer HTS: 2; SUMO1-SIM PPI: -1; STEP inh: -4

What do the screens show for `Cc1cc(C)c(C)c(S(=O)(=O)N2C(=S)NC(=O)C2CC(C)C)c1C` (stereo unspecified)?
LMPTP block: 2; DNMT1 inh: -1; Scp1 inh: -13; GRK2 aptamer HTS: 96*; SUMO1-SIM PPI: 0; STEP inh: 1; GRK2 CP1: -3; Aptamer quench SP: 102

What do the screens show for `CC1(CC(=O)N/N=C/c2cc(Br)c(O)cc2O)OCCO1`?
LMPTP block: -10; DNMT1 inh: 1; Scp1 inh: -8; GRK2 aptamer HTS: 0; SUMO1-SIM PPI: -3; STEP inh: -6

What do the screens show for `COc1ccc([C@@H]2CC=C(C(=O)O)[C@H](c3ccc(Cl)cc3)N2S(=O)(=O)c2ccc(Cl)cc2)cc1`?
LMPTP block: 0; DNMT1 inh: 3; Scp1 inh: -8; GRK2 aptamer HTS: 49*; SUMO1-SIM PPI: 4; STEP inh: 0; GRK2 CP1: -6; Aptamer quench SP: 101

What do the screens show for `Cc1cccn2c(=O)c3cc(C(=O)NCc4ccc(F)cc4)c(=N)n(CC4CCCO4)c3nc12` (stereo unspecified)?
LMPTP block: 5; DNMT1 inh: 7; Scp1 inh: 0; GRK2 aptamer HTS: 7; SUMO1-SIM PPI: -22; STEP inh: 0

How did O=C(O)c1ccc(OC(F)(F)C(F)C(F)(F)F)cc1 (stereo unspecified) do in these assays?
LMPTP block: 0; DNMT1 inh: 4; Scp1 inh: 8; GRK2 aptamer HTS: 76*; SUMO1-SIM PPI: 1; STEP inh: -1; GRK2 CP1: 3; Aptamer quench SP: 98

How did Cc1cc(C)cc(NC(=S)/C(=C(\[O-])c2ccc(Cl)cc2Cl)[n+]2ccc(C(C)(C)C)cc2)c1 do in these assays?
LMPTP block: -2; DNMT1 inh: 3; Scp1 inh: 1; GRK2 aptamer HTS: 41*; SUMO1-SIM PPI: -18; STEP inh: 2; GRK2 CP1: -4; Aptamer quench SP: 101

How did O=C(NC1CCCCC1)c1cc(S(=O)(=O)N2CCCCC2)ccc1N1CCOCC1 do in these assays?
LMPTP block: -1; DNMT1 inh: 2; Scp1 inh: -10; GRK2 aptamer HTS: 42*; SUMO1-SIM PPI: 0; STEP inh: -1; GRK2 CP1: -2; Aptamer quench SP: 102

What do the screens show for `CC(=O)Oc1ccc(Cn2c(C)c(C(=O)NC3CC3)sc2=O)cc1`?
LMPTP block: 1; DNMT1 inh: 6; SUMO1-SIM PPI: -2; STEP inh: 1

How did O=C(CCCN1C(=O)/C(=C/c2cccs2)SC1=S)Nc1cccc(C(=O)O)c1 do in these assays?
LMPTP block: 1; DNMT1 inh: 2; Scp1 inh: -5; GRK2 aptamer HTS: 95*; SUMO1-SIM PPI: -14; STEP inh: 13; GRK2 CP1: 1; Aptamer quench SP: 101

What do the screens show for `O=C(COc1ccc(/C=N/NC(=O)c2cc3ccccc3o2)cc1Cl)Nc1ccccc1`?
LMPTP block: 32; DNMT1 inh: 71*; Scp1 inh: 80*; GRK2 aptamer HTS: 54*; SUMO1-SIM PPI: -2; STEP inh: 54*; GRK2 CP1: 23; Aptamer quench SP: 123

What do the screens show for `COc1ccccc1NC(=O)CCn1c(=S)oc2ccccc21`?
LMPTP block: 0; DNMT1 inh: 1; Scp1 inh: -7; GRK2 aptamer HTS: 1; SUMO1-SIM PPI: -2; STEP inh: -1

What do the screens show for `O=C(CCOc1cccc(Br)c1)Nc1ccc(F)c(S(=O)(=O)N2CCOCC2)c1`?
LMPTP block: 1; DNMT1 inh: -4; Scp1 inh: -7; SUMO1-SIM PPI: 1; STEP inh: -1

Results for Cc1ccc(S(=O)(=O)c2cn(C)c3cc(N4CCN(C)CC4)c(F)cc3c2=O)cc1 ?
LMPTP block: 0; DNMT1 inh: 0; Scp1 inh: -11; GRK2 aptamer HTS: 1; SUMO1-SIM PPI: 9; STEP inh: -2

Results for S=C(N=Nc1ccccc1)NNc1ccccc1 ?
LMPTP block: 2; DNMT1 inh: -5; Scp1 inh: -3; GRK2 aptamer HTS: 42*; SUMO1-SIM PPI: -25; STEP inh: -1; GRK2 CP1: -5; Aptamer quench SP: 98
